From PubChem BioAssay
In the library only some 9.6% were active in any assay of this set; here they are far more common.
APP 5UTR inh: APP translation inhibition; SH-SY5Y APP 5'UTR-luciferase reporter, luminescence; inhibition, % at 2 µM; 0.82% of 190,000 active;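 active = inhibition above a set limit, derived from the sample mean plus 3 SD, cut at about 45% in these data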
L major viab: reduces viability of Leishmania major promastigotes. resazurin fluorescence viability. inhibition, % at 10 µM. 9% of 200,000 active; in the data active = inhibition above about 50%;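 note: promastigotes grown with compound for 44 hours at 28 °C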
Ba/F3 V617F tox: loss of viability in JAK2V617F-driven Ba/F3 cells; 1.1% of 220,000 active; Ba/F3 EpoR-JAK2V617F viability, ATP luminescence; inhibition, % at 5.6 µM;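 active = inhibition above the campaign mean plus 3 SD over all tested compounds, cut at about 24% in these data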;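 note: cytokine-independent growth of Ba/F3 cells driven by EpoR plus mutant JAK2; 0% = DMSO-treated cells and 100% = JAK inhibitor I control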
MT stabilizer: stabilizes microtubules in HeLa cells; HeLa tubulin immunostaining HCS, 24 h; share of cells brighter than vehicle mean+2SD; % tubulin-high responders, % at 10 µM; 0.83% of 200,000 active; AID 2205;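 active = plate Z-score above 3 for both tubulin-high and condensed-nucleus cell shares, with cell loss under 80%, at 10 µM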;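 note: anti alpha tubulin signal scored within the nucleus-defined area of each cell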
BaF3 parental: parental Ba/F3 viability inhibition as JAK2V617F counter-screen; CellTiter-Glo ATP luminescence; inhibition, % at 5.6 µM; 1.1% of 220,000 active; AID 1486;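 active = inhibition above a per-campaign cutoff, the mean inhibition of all tested compounds plus 3 SD, cut at about 27% in these data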;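 note: 0% = DMSO wells and 100% = JAK Inhibitor I control wells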
bCat nuc transl: modulators of beta-catenin nuclear translocation | nuclear translocation activity, % at 5 µM | 0.3% of 190,000 active | HeLa beta-catenin nuclear translocation, immunofluorescence imaging;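 active = nuclear translocation activity above 50% at 5 µM, with a well cell count of 50 or more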;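 note: per-cell ratio of nuclear to cytoplasmic median beta-catenin stain intensity; plate controls were DMSO negative control for no effect and GSK-3 inhibitor IX positive control for full effect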
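Test system: human HeLa cells, endogenous beta-catenin. Times: 24 h compound exposure, 37°C. Measured by: beta-catenin immunofluorescence imaging with DAPI.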
* marks the source's active call; other numbers are inactive results; / = not tested or not shown.

SMILES	APP 5UTR inh	L major viab	Ba/F3 V617F tox	MT stabilizer	BaF3 parental	bCat nuc transl
CC(C)c1ccc(C2N3CCCN23)cc1 (stereo not given)	-6	-9	-2	2	-2	/
CC1CCC(C(C)C)C(OC(=O)Cn2c(COc3ccccc3)[n+](C)c3ccccc32)C1 (stereo not given)	/	/	99*	/	101*	12
Cc1ccc(O)c(C(=O)c2cc(C(=O)NCCC(C)C)c(=O)n(CCC(C)C)c2)c1	-11	82*	-4	4	0	0
O=C(c1cc(C(=O)NCc2ccc(Cl)cc2)c(=O)n(Cc2ccc(Cl)cc2)c1)c1cc(F)ccc1O	-12	16	-1	4	4	1
COc1ccc(C(=O)CN2CCOCC2)cc1F	4	3	-3	2	4	0
CCn1c(O)c(C=Nc2ccc(S(N)(=O)=O)cc2)c(=O)n(CC)c1=S	-6	-6	0	2	4	4
COc1ccccc1N1CCN(Cc2ccc(Br)s2)CC1	-5	-11	-1	4	5	0
COC(=O)C(O)(c1ccc(N(C)S(=O)(=O)c2ccccc2)cc1)C(F)(F)F (stereo not given)	6	100*	6	2	3	-5
CCc1ccc(-c2nn(Cc3ccccc3)cc2C=O)cc1	-133	18	6	2	6	-3
Cc1c(N)c(C)c([N+](=O)[O-])c(C)c1[N+](=O)[O-]	-18	-10	-1	3	5	2
O=P(O)(O)Cc1ccccc1OP(=O)(c1ccccc1)c1ccccc1	-4	8	1	5	4	-2
NS(=O)(=O)c1ccc(N=Cc2c(O)n(C3CCCCC3)c(=O)n(C3CCCCC3)c2=O)cc1	1	65*	-3	1	0	-1
COC(=O)C(O)(c1ccc(NC(=O)Oc2ccccc2)cc1)C(F)(F)F (stereo not given)	-18	-1	5	2	12	-2
CCOC(=O)c1ccc(N=Cc2c(O)n(-c3ccccc3F)c(=S)[nH]c2=O)cc1	-18	61*	-2	3	3	/
CCN(c1ccc(C(O)(C(=O)OC)C(F)(F)F)cc1)S(=O)(=O)c1ccc(C)cc1 (stereo not given)	5	89*	-2	2	5	1
CSCc1nnc2n1-c1ccc(Cl)cc1C(c1ccccc1)=NC2	-15	94*	-3	6	-3	7
Fc1ccc2c(c1)nnn2C1CCN(Cc2nnnn2CCc2ccccc2)CC1	-5	4	0	1	1	-2
Cc1cccc(-n2c(O)c(C=Nc3ccc(S(N)(=O)=O)cc3)c(=O)[nH]c2=O)c1	28	-3	-3	4	5	-5
COC(=NC1CCCC1)C(O)c1c[nH]c2ccccc12 (stereo not given)	4	-7	1	3	6	3
O=C(Nc1ccc(Cl)cc1C(=O)c1ccccc1)c1ccccc1	1	69*	-2	2	0	2
OC1(c2ccccc2F)CC2CCC(C1)N2CCN1CCOCC1 (stereo not given)	-9	52*	1	5	3	0
O=[N+]([O-])c1cc(-n2cnnn2)c(O)c([N+](=O)[O-])c1	/	/	1	/	-1	0
Cc1ccc(-n2c(O)c(/C=N/NC(=O)c3ccncc3)c(=O)[nH]c2=O)cc1	-14	-6	8	6	6	2
O=S(=O)(c1ccc(Cl)cc1)N1CN2CCN(C2)C1	-6	8	-1	5	-2	1
O=C(COC(=O)Cc1ccccc1)Nc1cc(S(=O)(=O)N2CCOCC2)ccc1N1CCCC1	-8	47	-2	1	2	0
SMILES	APP 5UTR inh	L major viab	Ba/F3 V617F tox	MT stabilizer	BaF3 parental	bCat nuc transl
CC(=O)Nc1ccc(OCCF)cc1	2	-8	3	2	5	0
CCOC(=O)C1(CCOc2ccccc2)CCN(C2Cc3ccccc3C2)CC1	-1	88*	-1	4	2	0
CCC(=NCc1ccco1)c1c(O)n(-c2ccccc2C)c(=O)[nH]c1=O	/	/	-1	/	-1	1
Nc1c2c(nc3sc4c(c13)CCCC4)CCCC2	-55	92*	1	3	6	0
CCOC(=O)C(O)(c1ccc(N(CC)C(=O)COc2ccccc2)cc1)C(F)(F)F (stereo not given)	9	65*	-4	2	4	-1
O=C(CNC(=O)c1cccc(Cl)c1)Nc1ccc(Br)cc1C(=O)c1ccccc1	12	59*	-2	1	5	0
CCOC(=O)C(O)(c1ccc(N(CC)S(=O)(=O)c2ccc(C)cc2)cc1)C(F)(F)F (stereo not given)	9	93*	-5	0	0	1
CCOC(=O)c1cc2c(cn1)[nH]c1ccccc12	-7	-6	-2	5	9	/
COC(=O)C(O)(c1ccc(N(C)C)cc1)C(F)(F)F (stereo not given)	4	0	-1	1	9	0
COc1cc(C(=S)N2CCOCC2)cc(OC)c1OC(=O)Cc1ccccc1	6	5	-3	3	6	0
CCCc1[nH]nc2c1C1(C(=O)N(Cc3ccccc3)c3ccccc31)C(C(=O)OC)=C(N)O2 (stereo not given)	5	82*	2	1	9	0
C=C(C=O)C[C@@H]1C[C@H](O)C2OC3C[C@]4(C)OC5/C=C\CC6OC7C(CC=CCC6OC5CCCC4OC3CC2O1)OC1CC2OC3CC(=O)OC3C[C@@H](C)C[C@@]2(C)OC1C[C@@H]7C (stereo not given in full)	/	/	/	/	/	3
CCOC(=O)COc1ccc2c(c1)c(C(C)=O)c(C)n2Cc1ccccc1	-4	76*	0	3	3	-2
Fc1ccc2c(c1)nnn2C1CCN(Cc2ccccc2)CC1	-7	75*	1	5	10	1
Cn1c(O)c(/C=C2/C=CC=N2)c(=O)[nH]c1=O	/	/	-3	/	-2	-2
O=Cc1cn(Cc2cccc(F)c2)c2ccccc12	24	59*	2	9	5	/
CS(=O)(=O)NCc1nnc2n1-c1ccc(Cl)cc1C(c1ccccc1)=NC2	0	-7	3	3	6	2
Nc1c2c(nc3sc4c(c13)CCCC4)CCCCC2	-56	77*	-1	4	1	1
COC(=O)c1ccccc1OP1(=O)COc2ccccc2OC1	13	-1	-5	4	1	0
CC(C)N(CC(O)c1cccc([N+](=O)[O-])c1)C(C)C (stereo not given)	0	2	-5	3	0	-2
CCn1c(O)c(C=Nc2ccc(S(N)(=O)=O)cc2)c(=O)[nH]c1=S	-28	56*	1	2	1	-1
CC(C)NCC(O)c1ccc(C2CCCC2)cc1 (stereo not given)	-5	92*	-1	5	8	-1
